# Columns and labels:
# HeLa = experiment: Cytotoxicity against HeLa cell line; format: cell-based; conditions: Homo sapiens
# How it was run: (§1)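 Log-phase cells were diluted to 20 000–30 000 cells/mL, seeded, and left to attach overnight. They were then exposed to compounds at 10^–5–10^–12 M for 72 h at 37 °C in 5% CO2. Viable cells were measured by MTT, with absorbance read at 595 nm. Each compound ran in triplicate in at least three independent assays. IC50 came from nonlinear regression, and average values were reported.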
# HCT-116 = experiment: Cytotoxicity against HCT116 cell line; format: cell-based; conditions: Homo sapiens; how it was run: as §1
# Tubulin = experiment: Inhibition of tubulin polymerization; format: protein-complex assay, Homo sapiens
# How it was run: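 Kit-based assay run per the manufacturer's instructions. Tubulin (>99% pure, 3 mg/mL) in G-PEM buffer, in a prewarmed plate with compound at 0.03–30 μM. OD340 nm read every 60 s at 37 °C for 1 h.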
# [1] = Cytotoxicity against P-glycoprotein-overexpressing KB-V1 cell line; format: cell-based; conditions: Homo sapiens; how it was run: as §1
# [2] = Cytotoxicity against KB-3-1 cell line; format: cell-based; conditions: Homo sapiens; how it was run: as §1
# ZR-75-1 = experiment: Cytotoxicity against ZR-75-1 cell line; format: cell-based; conditions: Homo sapiens; how it was run: as §1
SMILES,IC50 (HeLa) [µM],IC50 (HCT-116) [µM],IC50 (Tubulin) [µM],IC50 [1] [µM],IC50 [2] [µM],IC50 (ZR-75-1) [µM]
COc1cc(-c2nncn2-c2ccc3c(c2)CCN3C)cc(OC)c1OC,4.1,3.29,> 10,,,
COc1cc(-n2cnnc2-c2ccc3c(ccn3C)c2)cc(OC)c1OC,0.018,0.0243,5.6,0.0321,0.015,
COc1cc2c(c(OC)c1OC)-c1ccc(OC)c(=O)cc1[C@@H](NC(C)=O)CC2 [COLCHICINE],0.00184,0.00275,,0.62,0.00399,0.522
COc1ccc(/C=C\c2cc(OC)c(OC)c(OC)c2)cc1O [COMBRETASTATIN A4],0.0003,0.00035,,0.00064,0.00078,0.00024
CC(=O)O[C@H]1C(=O)[C@@]2(C)[C@H]([C@H](OC(=O)c3ccccc3)[C@]3(O)C[C@H](OC(=O)[C@H](O)[C@@H](NC(=O)c4ccccc4)c4ccccc4)C(C)=C1C3(C)C)[C@]1(OC(C)=O)CO[C@@H]1C[C@@H]2O [PACLITAXEL],,,,> 10,0.0233,0.308

# From ChEMBL document CHEMBL1141374 (J Med Chem, 2007)
